Screens (PubChem)
Dynein transport – inhibitors of GR-EGFP nuclear translocation, primary screen, dynein cargo transport inhibitor project, imaging, high-content, 3617.4 mouse cells; test concentration mostly 20 µM; stimulated with dexamethasone, 1 µM; stronger effect = lower value; z-score, hits read low; 220,000 tested, 0.47% active; AID 1381, 2008;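 active means plate z-score of nuclear minus cytoplasmic receptor signal below a set negative limit, without overly bright fluorescence or cell loss, cut at about -3.5 in these data, passing the limit was not always enough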;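 further: z-score of nuclear minus cytoplasmic ring GR-EGFP intensity difference per well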
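Buffer or medium: Induction medium lacking tetracycline, stripped serum | Also added: Dexamethasone agonist, 1.0 µM final, for 30 min | Timing: 48 h induction, 1 h compound, 30 min dex at 37 °C | Detection: Formaldehyde fixation, Hoechst nuclear stain, 10x automated fluorescence imaging | Measure: Nuclear versus cytoplasmic GR-EGFP signal, averaged per well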
Autophagy mod – autophagy modulators in MEF cells, primary screen, imaging, high-content, MEF GFP-LC3 | 190,000 tested, 0.98% active | calls only at 10 µM (by protocol) | MEF GFP-LC3 puncta imaging; test concentration mostly 10 µM;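 active means percentage of spot-positive cells more than 3 SD above its plate mean, without a fluorescence outlier flag or 80% toxicity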;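 further: spot-positive cell cutoff set from DMSO-treated cells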
TNF death inh – inhibitors of TNF-alpha triggered necroptosis, primary screen, cell-based, Jurkat FADD-/-, single concentration; activation (protection from cell death), % at 10 µM; 220,000 tested, 0.068% active; AID 463075, 2010; Jurkat FADD-/- TNF necroptosis rescue, ATP luminescence, 24 h; 0 = TNF only, 100 = no-TNF cells;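 active means activation, meaning protection from cell death, of at least 50% relative to plate controls; inactive means activation below 50%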;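 further: necroptosis triggered by 40 ng/mL TNF-alpha added together with compound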
Mdm2 ligase inh – MDM2-luciferase reporter signal enhancers, primary screen, MDM2 E3 ligase inhibitor project, cell-based, luminescence, 1536-well; cell-based MDM2 ubiquitination luciferase reporter, 2 h; 0 = plate control, 100 = twice control, blank-subtracted; AID 1230, 2008; E3 ubiquitin-protein ligase Mdm2 (Homo sapiens), Q00987; signal enhancement, % at 5 µM; 210,000 tested, 0.11% active;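 active means signal enhancement of 30% or more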;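 further: luminescence tracks abundance of the self-degrading MDM2-luciferase fusion protein; higher signal means inhibition of MDM2 E3 ligase activity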
Target sequence (Q00987 whole entry, looked up, the tested form may be a part): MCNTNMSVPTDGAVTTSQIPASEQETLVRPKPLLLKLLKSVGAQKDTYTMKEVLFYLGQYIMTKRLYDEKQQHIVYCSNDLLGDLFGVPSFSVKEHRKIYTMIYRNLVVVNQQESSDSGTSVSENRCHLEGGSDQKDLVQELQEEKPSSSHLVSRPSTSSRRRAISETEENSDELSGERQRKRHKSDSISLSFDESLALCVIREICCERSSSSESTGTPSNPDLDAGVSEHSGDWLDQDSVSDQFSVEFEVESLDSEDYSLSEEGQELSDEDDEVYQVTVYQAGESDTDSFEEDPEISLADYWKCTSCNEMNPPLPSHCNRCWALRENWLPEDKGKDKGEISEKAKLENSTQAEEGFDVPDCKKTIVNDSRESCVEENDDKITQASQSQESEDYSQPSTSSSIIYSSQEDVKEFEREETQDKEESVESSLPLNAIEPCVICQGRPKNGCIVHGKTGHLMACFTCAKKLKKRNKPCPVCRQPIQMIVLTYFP
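Buffer or medium: Cells held in DMEM | Assay system: Stable mammalian line carrying autodegrading MDM2–luciferase fusion reporter | Quantity: 2000 cells/well | Times: 4 h settle plus 2 h compound, 37 °C | Doses: One concentration, 5 µM, with 0.2% DMSO | Technique: Luminescence with SteadyLite reagent, 15 min at room temperature | Benchmarks: Plate controls and plate blanks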
Hck-Nef inh – inhibitors of Nef-activated human Hck kinase, primary screen, biochemical, Z-Lyte FRET, 384-well, Hck-YEEI | Recombinant Hck-YEEI plus Nef, Z-Lyte FRET kinase assay | inhibition, % at 20 µM | 220,000 tested, 0.68% active | AID 463187, 2010;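 active means Hck-Nef kinase inhibition above about 50%, limit read from the data; inactive means inhibition below that limit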;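 further: 0% = DMSO with Hck plus Nef and 100% = Hck alone without Nef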
L929 necroptosis – inhibitors of zVAD-triggered necroptosis, primary screen, L929 cells. L929 zVAD necroptosis rescue, ATP luminescence, 24 h; with zVAD 60 µM. viability rescue, % at 10 µM. 220,000 tested, 0.38% active. AID 1377, 2008;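 active means activation, scaled between plate controls, above about 75%, limit read from the data; inactive means activation under that limit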;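 further: 0% = zVAD with DMSO and 100% = DMSO alone without zVAD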
An asterisk follows results filed as active; i = inactive; . = not tested or not shown; + = active, no number. Sampled rows, rich in hits. Any-hit rate of the full collection: about 2.4%.

SMILES	Dynein transport	Autophagy mod	TNF death inh	Mdm2 ligase inh	Hck-Nef inh	L929 necroptosis
CN1CCc2c(sc3c2C(=O)NC(c2ccco2)N3)C1 (configuration not stated)	0.29	i	-1	-8	2	0
C/C(CC(=O)Nc1cccnc1)=N\NC(=O)C(=O)Nc1cccc(C)c1	0.043	+	1	-5	4	0
Oc1ccc(Nc2nc(-c3ccc4ccccc4c3)cs2)cc1	-3.2	+	-22	-47	-8	74
O=C(O)c1cccc(N/N=C/C2=C(Cl)c3cc(Cl)ccc3SC2)c1	-2	i	0	2	46	1
C/C(CC(=O)NCc1ccco1)=N\NC(=O)C(c1ccccc1)c1ccccc1	1.9	i	27	-12	-1	77*
CCOc1ccc(C2CC(c3c(O)c4ccccc4oc3=O)=NN2c2ccccc2)cc1OC (configuration not stated)	-3.3	+	0	-8	-107	0
Nc1c(C(=O)Nc2nc3ccccc3s2)sc2nc(-c3cccs3)ccc12	9.4	+	-4	-44	5	2
CC(C)C[C@H](NC(=O)c1nc[nH]c1C(=O)N1CCc2ccccc2C1)C(=O)OC(C)(C)C	0.51	.	4	2	23	1
Cc1ccc(NC(=O)C2COc3ccccc3O2)nc1 (configuration not stated)	-0.8	i	89*	-26	-10	1
Cc1cc(C)nc(SCC(=O)N/N=C/c2cc(C)n(-c3ccccc3C)c2C)n1	-0.18	i	-2	11	14	0
CC(=O)Nc1ccc(S(=O)(=O)N2CCN(c3cnn(C)c(=O)c3Cl)CC2)cc1	-0.41	i	2	-7	17	3
CCCCNC(=O)CSc1nc2ccccc2c(=O)n1C1CCCC1	-0.23	i	2	-6	1	0
Cc1ccc(-n2c(=O)c(C#N)cc3c(=O)n4cccc(C)c4nc32)cc1	-0.013	i	0	-2	67*	0
CCN(CC)S(=O)(=O)c1cc([N+](=O)[O-])ccc1N=Nc1c(O)[nH]c2ccccc12	-0.16	+	1	0	7	1
CCCOC(=O)c1c(-c2ccc(C)cc2C)csc1NC(=O)C1C2CCC(O2)C1C(=O)O (configuration not stated)	-0.23	i	0	-10	14	0
COc1ccc2nc(N/C(N)=N/C(=S)Nc3c(C)cccc3C)nc(C)c2c1	-0.29	+	-2	-35	13	0
Cc1ccc(C)c(NC(=O)C(Sc2nnc(-c3cccs3)o2)c2ccccc2)c1 (configuration not stated)	2.5	i	0	50*	-2	-1
COC(=O)c1nn2c(C(F)(F)F)cc(-c3ccc(Br)o3)nc2c1Br	1.6	+	1	.	0	5
COc1ccccc1NC(=O)c1cc2ccccc2o/c1=N\O	.	.	.	4	.	.
Cc1ccc(Cc2nnc3n(-c4cccc(C)c4)nc(C(=O)c4ccccc4)n3c2=O)cc1	2.5	i	-2	-2	7	1
O=C(CSc1nc(-c2ccccc2)nc2c1Cc1ccccc1O2)Nc1ccccc1	-0.81	i	1	-8	4	2
CN(C)c1cc[n+](CC(=O)c2ccc(OC(F)F)cc2)cc1	0.27	.	-2	.	18	0
CCOC(=O)C1(Cc2ccccc2)CCN(Cc2ccon2)CC1	0.075	+	1	11	16	0
COCCN(Cc1cc2cc3c(cc2nc1Cl)OCO3)C(=O)c1ccc(C)cc1	-0.5	i	1	8	21	-2
Cc1ccc(C(=O)N2CCN3C(=O)c4ccccc4C23c2ccc(Cl)cc2)cc1 (configuration not stated)	-0.39	+	-11	11	-1	-1
SMILES	Dynein transport	Autophagy mod	TNF death inh	Mdm2 ligase inh	Hck-Nef inh	L929 necroptosis
Cc1ccc(-c2ccc(/C=C(\C#N)C(=O)Nc3cc(C)nn3-c3ccccc3)o2)cc1	1.6	+	0	-2	2	3
O=C(Cn1nc(CNc2ccc(Br)cc2)[n+]2c1CCCCC2)c1ccc([N+](=O)[O-])cc1	1.6	.	-2	-36	17	0
CC(C)C(C)NC(=O)CN1C(=O)NC2(CCCc3ccccc32)C1=O (configuration not stated)	-1.2	i	2	-16	21	2
CC1=CC(C)(C)Nc2ccc(OC(=O)CN3C(=O)c4ccccc4C3=O)cc21	-0.38	i	-8	-11	0	14
Cc1c(Cl)cccc1NC(=O)CC1Sc2ccccc2NC1=O (configuration not stated)	0.1	.	0	-11	6	0
COc1ccc(COc2cc(-c3cccc(OC)c3)nc3ccc(NC(=O)c4cccnc4)cc23)cc1	0.56	+	-12	.	0	9
O=C(CSc1nnc(-c2cccnc2)n1C1CCCCC1)NC1CCCCC1	0.38	i	-1	36*	7	-1
Cc1ccsc1/C=C/c1ccc2cccc(O)c2n1	-0.57	i	-1	-1	-2	0
CCn1nnc(NC(=O)C(C)(c2ccccc2)c2ccccc2)n1	-0.4	i	-2	7	17	1
COC(=O)/C=C/S(=O)(=O)c1ccc(NC(C)=O)cc1	-3.9*	i	-6	12	-2	0
CC(C)CN1C(=O)/C(=C/c2cccs2)NC1=S	-1.4	i	9	.	-9	0
CCN(CC)CCCNC(=O)c1cc2c(-c3ccc(Cl)cc3)nn(C)c2s1	0.86	+	-3	-9	1	54
C/C(N=Nc1nc2ccccc2s1)=N\Nc1ccccc1O	-0.047	.	-5	-19	26	0
OCc1cn(-c2ccccc2)nc1-c1ccco1	-0.96	i	-2	-16	0	0
O=C(Cc1c(F)cccc1Cl)NCCCn1ccnc1	-0.083	i	0	-11	0	0
CC1=CC(C)(C)Nc2ccc(OC(=O)C(Cc3ccccc3)N3C(=O)c4ccccc4C3=O)cc21 (configuration not stated)	-0.32	i	-5	-9	1	97*
COc1c(F)c(F)c(C(=O)Nc2c(C)cc(Br)cc2C)c(F)c1F	-0.52	i	0	-1	17	1
